From ChEMBL document CHEMBL3414507, “Design, synthesis, biological evaluation and preliminary mechanism study of novel benzothiazole derivatives bearing indole-based moiety as potent antitumor agents” (Eur J Med Chem, 2015)
“And” between values parts separate entries of the source, which are not always exact repeats. Equal entries are not always repeated.

Assays:
MDA-MB-231 = test: Cytotoxicity against human MDA-MB-231 cells after 72 hrs by MTT assay; format: functional, cell-based; settings: MDA-MB-231, 72 h
Procedure, shortened: (§1)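 MTT assay on HT29, H460, A549 and MDA-MB-231 cells with oncrasin-1 and PAC-1 as positive controls; IC50 from three independent experiments.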

[1] = Cytotoxicity against human H460 cells after 72 hrs by MTT assay; format: functional, cell-based; settings: NCI-H460, 72 h; procedure, shortened: as §1
HT-29 [2] = test: Cytotoxicity against human HT-29 cells after 72 hrs by MTT assay; format: functional, cell-based; procedure, shortened: as §1
A549 = test: Cytotoxicity against human A549 cells after 72 hrs by MTT assay; format: functional, cell-based; settings: A549, 72 h; procedure, shortened: as §1
[3] = molecular target: Platelet-derived growth factor receptor beta (Homo sapiens) (UniProt P09619); test: Inhibition of PDGFR-beta (unknown origin) at 10 uM after 30 mins by HTRF method
[4] = molecular target: Receptor-type tyrosine-protein kinase FLT3 (Homo sapiens) (UniProt P36888); test: Inhibition of FLT3 (unknown origin) at 10 uM after 30 mins by HTRF method
Tubulin (Homo sapiens) = Tubulin (Homo sapiens) (UniProt P68371+Q9H4B7+P0DPH7+P68366+Q13509+Q71U36+P04350+Q3ZCM7+P07437+P68363+Q9BQE3+Q6PEY2+Q13885+Q9BVA1+Q9BUF5); test: Inhibition of tubulin (unknown origin) at 10 uM measured for 20 mins by turbidity method; format: protein-complex assay
Caspase-3 (Homo sapiens) = molecular target: T1, Caspase-3 (Homo sapiens) (UniProt P42574); test: Activation of procaspase-3 (unknown origin) using Ac-DEVD-pNa as substrate at 10 uM after 2 hrs by spectrophotometry
T1 sequence (whole entry): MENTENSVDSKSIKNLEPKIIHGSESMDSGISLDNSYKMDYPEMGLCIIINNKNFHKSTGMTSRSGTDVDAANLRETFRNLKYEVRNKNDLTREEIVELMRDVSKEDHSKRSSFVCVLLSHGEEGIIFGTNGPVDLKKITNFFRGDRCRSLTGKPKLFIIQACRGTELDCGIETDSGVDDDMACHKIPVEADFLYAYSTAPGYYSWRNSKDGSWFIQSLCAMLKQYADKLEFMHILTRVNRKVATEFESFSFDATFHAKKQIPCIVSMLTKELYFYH

[5] = molecular target: Vascular endothelial growth factor receptor 2 (Homo sapiens) (UniProt P35968); test: Inhibition of KDR (unknown origin) at 10 uM after 30 mins by HTRF method
HT-29 [6] = test: Cell cycle arrest in human HT-29 cells assessed as accumulation at G0/G1 phase AT 10 uM after 48 hrs by propidium iodide staining-based assay (reference value: 54.11%); format: functional

Sequence of Vascular endothelial growth factor receptor 2 (Homo sapiens) (P35968 whole entry): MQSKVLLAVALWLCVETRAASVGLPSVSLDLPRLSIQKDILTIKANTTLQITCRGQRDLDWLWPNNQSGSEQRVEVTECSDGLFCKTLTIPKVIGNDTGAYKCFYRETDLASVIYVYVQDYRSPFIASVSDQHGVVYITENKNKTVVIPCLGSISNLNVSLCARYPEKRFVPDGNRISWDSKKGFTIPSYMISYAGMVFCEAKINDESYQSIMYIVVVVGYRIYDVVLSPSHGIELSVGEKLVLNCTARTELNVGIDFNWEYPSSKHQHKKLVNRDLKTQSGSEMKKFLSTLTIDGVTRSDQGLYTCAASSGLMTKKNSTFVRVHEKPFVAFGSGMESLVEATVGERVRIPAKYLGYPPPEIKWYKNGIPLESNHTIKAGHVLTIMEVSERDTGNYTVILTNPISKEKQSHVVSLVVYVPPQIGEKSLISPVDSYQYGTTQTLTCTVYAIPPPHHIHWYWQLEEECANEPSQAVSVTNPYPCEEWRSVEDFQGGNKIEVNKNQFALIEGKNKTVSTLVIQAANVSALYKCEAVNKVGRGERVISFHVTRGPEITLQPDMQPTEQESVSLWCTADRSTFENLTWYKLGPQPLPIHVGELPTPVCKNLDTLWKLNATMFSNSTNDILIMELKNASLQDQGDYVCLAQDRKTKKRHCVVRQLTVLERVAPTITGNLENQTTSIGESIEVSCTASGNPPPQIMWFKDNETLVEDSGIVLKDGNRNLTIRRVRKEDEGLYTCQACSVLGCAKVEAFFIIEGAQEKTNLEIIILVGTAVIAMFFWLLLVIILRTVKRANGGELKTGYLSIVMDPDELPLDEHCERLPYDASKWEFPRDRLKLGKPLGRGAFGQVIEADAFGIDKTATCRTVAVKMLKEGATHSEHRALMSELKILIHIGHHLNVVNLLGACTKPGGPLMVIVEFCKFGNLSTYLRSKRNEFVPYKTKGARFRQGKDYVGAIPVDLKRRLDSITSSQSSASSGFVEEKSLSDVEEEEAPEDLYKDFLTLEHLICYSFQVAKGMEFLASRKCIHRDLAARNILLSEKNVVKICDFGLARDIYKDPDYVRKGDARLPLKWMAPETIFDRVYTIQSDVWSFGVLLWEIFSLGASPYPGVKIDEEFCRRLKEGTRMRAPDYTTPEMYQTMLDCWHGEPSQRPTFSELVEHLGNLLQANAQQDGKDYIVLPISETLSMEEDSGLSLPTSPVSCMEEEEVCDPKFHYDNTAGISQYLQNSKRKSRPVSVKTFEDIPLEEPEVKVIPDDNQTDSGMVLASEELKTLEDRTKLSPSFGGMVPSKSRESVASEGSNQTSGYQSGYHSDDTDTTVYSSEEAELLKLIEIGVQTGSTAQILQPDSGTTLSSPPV
Sequence of Receptor-type tyrosine-protein kinase FLT3 (Homo sapiens) (P36888 whole entry): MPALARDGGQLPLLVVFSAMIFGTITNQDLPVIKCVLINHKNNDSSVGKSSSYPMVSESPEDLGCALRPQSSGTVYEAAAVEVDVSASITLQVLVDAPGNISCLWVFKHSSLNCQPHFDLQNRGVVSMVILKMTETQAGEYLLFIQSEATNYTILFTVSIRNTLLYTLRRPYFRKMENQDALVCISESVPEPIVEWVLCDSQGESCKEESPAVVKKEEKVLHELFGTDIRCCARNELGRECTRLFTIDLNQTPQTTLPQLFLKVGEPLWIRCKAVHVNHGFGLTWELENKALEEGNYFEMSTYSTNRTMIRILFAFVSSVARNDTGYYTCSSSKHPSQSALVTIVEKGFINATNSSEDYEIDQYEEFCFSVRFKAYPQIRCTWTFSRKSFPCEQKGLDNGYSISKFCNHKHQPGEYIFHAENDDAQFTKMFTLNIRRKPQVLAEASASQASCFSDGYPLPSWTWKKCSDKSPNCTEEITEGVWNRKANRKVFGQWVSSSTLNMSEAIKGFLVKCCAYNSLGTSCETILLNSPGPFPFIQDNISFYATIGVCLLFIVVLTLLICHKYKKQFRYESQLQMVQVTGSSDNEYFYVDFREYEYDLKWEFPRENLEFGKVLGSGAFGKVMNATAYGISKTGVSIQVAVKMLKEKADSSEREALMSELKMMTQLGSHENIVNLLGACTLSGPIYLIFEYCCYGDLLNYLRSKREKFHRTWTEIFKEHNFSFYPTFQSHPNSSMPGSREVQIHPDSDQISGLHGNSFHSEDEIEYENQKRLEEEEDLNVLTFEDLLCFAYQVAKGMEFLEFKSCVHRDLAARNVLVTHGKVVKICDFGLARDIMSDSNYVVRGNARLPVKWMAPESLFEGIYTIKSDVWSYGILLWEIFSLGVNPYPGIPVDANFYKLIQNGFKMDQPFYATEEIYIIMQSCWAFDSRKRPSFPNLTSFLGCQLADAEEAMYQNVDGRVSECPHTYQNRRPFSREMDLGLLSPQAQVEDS
Sequence of Platelet-derived growth factor receptor beta (Homo sapiens) (P09619 whole entry): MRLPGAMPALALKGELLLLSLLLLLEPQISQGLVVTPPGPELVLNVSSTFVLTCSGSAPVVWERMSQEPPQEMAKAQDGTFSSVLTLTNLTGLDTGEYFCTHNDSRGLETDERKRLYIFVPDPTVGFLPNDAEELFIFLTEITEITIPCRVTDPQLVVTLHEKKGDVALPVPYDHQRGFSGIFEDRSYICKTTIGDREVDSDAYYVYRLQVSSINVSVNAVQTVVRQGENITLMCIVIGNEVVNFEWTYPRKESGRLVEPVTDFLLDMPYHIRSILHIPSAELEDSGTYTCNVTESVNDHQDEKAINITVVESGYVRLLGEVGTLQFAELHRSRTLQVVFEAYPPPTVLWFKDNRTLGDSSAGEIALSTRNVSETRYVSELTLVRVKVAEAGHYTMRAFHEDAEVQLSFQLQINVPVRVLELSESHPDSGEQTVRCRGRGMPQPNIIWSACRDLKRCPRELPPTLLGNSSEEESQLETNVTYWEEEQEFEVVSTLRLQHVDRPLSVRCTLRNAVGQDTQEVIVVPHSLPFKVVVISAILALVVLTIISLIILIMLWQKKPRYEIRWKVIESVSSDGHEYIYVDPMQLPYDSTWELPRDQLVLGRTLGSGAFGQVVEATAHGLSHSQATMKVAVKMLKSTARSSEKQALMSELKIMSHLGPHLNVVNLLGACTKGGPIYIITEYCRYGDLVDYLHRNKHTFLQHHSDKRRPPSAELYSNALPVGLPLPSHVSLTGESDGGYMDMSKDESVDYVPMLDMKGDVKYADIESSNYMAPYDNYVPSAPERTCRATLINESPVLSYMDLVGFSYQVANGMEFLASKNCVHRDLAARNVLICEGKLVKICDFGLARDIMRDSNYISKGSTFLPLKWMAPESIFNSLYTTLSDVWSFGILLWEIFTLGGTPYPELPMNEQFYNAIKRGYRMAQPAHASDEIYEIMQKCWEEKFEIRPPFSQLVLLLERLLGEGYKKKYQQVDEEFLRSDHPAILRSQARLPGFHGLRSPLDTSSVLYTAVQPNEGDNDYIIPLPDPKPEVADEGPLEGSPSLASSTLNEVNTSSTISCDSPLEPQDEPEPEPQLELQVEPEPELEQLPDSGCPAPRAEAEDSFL

Compound	IC50 (MDA-MB-231) [nM]	IC50 [1] [nM]	IC50 (HT-29 [2]; ht-29)	IC50 (A549) [nM]	inhibition [3] [%]	inhibition [4] [%]	inhibition (Tubulin (Homo sapiens)) [%]	Activity (Caspase-3 (Homo sapiens)) [%]	inhibition [5] [%]	Activity (HT-29 [6]) [%]	IC50 (HT-29 [2]; Homo sapiens, HT-29, 72 h) [nM]
CCN(CC)Cc1ccc2nc(NC(=O)N/N=C/c3cn(Cc4ccc(Cl)c(Cl)c4)c4ccccc34)sc2c1	4490	610	630 nM and 6200 nM	1470							
CC1CCN(Cc2ccc3nc(NC(=O)N/N=C/c4cn(Cc5cccc(Cl)c5)c5ccccc45)sc3c2)CC1	2110	280	730 nM and 6140 nM	2810							
CN(C)Cc1ccc2nc(NC(=O)N/N=C/c3cn(Cc4ccc(Cl)cc4Cl)c4ccccc34)sc2c1	1410	950		2000							
CC1CCN(Cc2ccc3nc(NC(=O)N/N=C/c4cn(Cc5ccccc5Cl)c5ccccc45)sc3c2)CC1	1360	1080	1570 nM and 5890 nM	3330							
CN(C)Cc1ccc2nc(NC(=O)N/N=C/c3cn(Cc4ccccc4)c4ccccc34)sc2c1	1340	400		2900							
CN(C)Cc1ccc2nc(NC(=O)N/N=C/c3cn(Cc4ccc(Cl)cc4)c4ccccc34)sc2c1	880	290		840	12.8	4.1	26	70.9	5.9	68.66	
CCN(CC)Cc1ccc2nc(NC(=O)N/N=C/c3cn(Cc4ccc(C)cc4)c4ccccc34)sc2c1	2010	320		1510							
CCN(CC)Cc1ccc2nc(NC(=O)N/N=C/c3cn(Cc4cccc(Cl)c4)c4ccccc34)sc2c1	2050	220		2410							
CCN(CC)Cc1ccc2nc(NC(=O)N/N=C/c3c[nH]c4ccccc34)sc2c1	1900	3140	12100 nM and 4920 nM	3300							
CN(C)Cc1ccc2nc(NC(=O)N/N=C/c3cn(Cc4ccc(Cl)c(Cl)c4)c4ccccc34)sc2c1	1000	1360		940							
CC1CCN(Cc2ccc3nc(NC(=O)N/N=C/c4cn(Cc5ccccc5)c5ccccc45)sc3c2)CC1	2850	1910	2050 nM and 5720 nM	2340							
C=CCc1cccc(/C=N/NC(=O)CN2CCN(Cc3ccccc3)CC2)c1O [PAC-1]	3200	1250		2510				100			1020
CC1CCN(Cc2ccc3nc(NC(=O)N/N=C/c4cn(Cc5ccc(Cl)cc5Cl)c5ccccc45)sc3c2)CC1	3140	1660	2120 nM and 5620 nM	3640							
CC1CCN(Cc2ccc3nc(NC(=O)N/N=C/c4c[nH]c5ccccc45)sc3c2)CC1	2460	4130	15200 nM and 4820 nM	3580							
CN(C)Cc1ccc2nc(NC(=O)N/N=C3\C(=O)Nc4ccc(Cl)cc43)sc2c1		1170	2570 nM and 5590 nM	3180							
CCN(CC)Cc1ccc2nc(NC(=O)N/N=C3\C(=O)Nc4ccc(OC(F)(F)F)cc43)sc2c1		2110	1900 nM and 5720 nM	1990							
CN(C)Cc1ccc2nc(NC(=O)N/N=C3\C(=O)Nc4ccc(F)cc43)sc2c1		1550	970 nM and 6010 nM	2310	2.2	34.1		9.1	3.7		

Compound	IC50 (MDA-MB-231) [nM]	IC50 [1] [nM]	IC50 (HT-29 [2]; ht-29)	IC50 (A549) [nM]	inhibition [3] [%]	inhibition [4] [%]	inhibition (Tubulin (Homo sapiens)) [%]	Activity (Caspase-3 (Homo sapiens)) [%]	inhibition [5] [%]	Activity (HT-29 [6]) [%]	IC50 (HT-29 [2]; Homo sapiens, HT-29, 72 h) [nM]
Cc1ccc(Cn2cc(/C=N/NC(=O)Nc3nc4ccc(CN5CCC(C)CC5)cc4s3)c3ccccc32)cc1	1140	410	1030 nM and 5940 nM	2180							
CN(C)Cc1ccc2nc(NC(=O)N/N=C/c3cn(Cc4ccccc4Cl)c4ccccc34)sc2c1	1180	1600		1080							
CCN(CC)Cc1ccc2nc(NC(=O)N/N=C/c3cn(Cc4ccccc4)c4ccccc34)sc2c1	1470	450		3330							
CCN(CC)Cc1ccc2nc(NC(=O)N/N=C3\C(=O)Nc4ccc(F)cc43)sc2c1		1060	1550 nM and 5810 nM	2010							
CN(C)Cc1ccc2nc(NC(=O)N/N=C/c3cn(Cc4cccc(Cl)c4)c4ccccc34)sc2c1	1140	420		1240			18	48.8			
O=Cc1cn(Cc2ccc(Cl)cc2)c2ccccc12	26100	850		2480							1710
CC1CCN(Cc2ccc3nc(NC(=O)N/N=C4\C(=O)Nc5ccc(F)cc54)sc3c2)CC1		1430	5390 nM	3010							4100
CCN(CC)Cc1ccc2nc(NC(=O)N/N=C/c3cn(Cc4ccc(Cl)cc4Cl)c4ccccc34)sc2c1	3280	1080	1040 nM and 6060 nM	1900							
CCN(CC)Cc1ccc2nc(NC(=O)N/N=C/c3cn(Cc4ccc(C(C)(C)C)cc4)c4ccccc34)sc2c1	2120	1670		1710							
Cc1ccc(Cn2cc(/C=N/NC(=O)Nc3nc4ccc(CN(C)C)cc4s3)c3ccccc32)cc1	1220	200		1600							
CN(C)Cc1ccc2nc(NC(=O)N/N=C/c3cn(Cc4ccc(C(C)(C)C)cc4)c4ccccc34)sc2c1	2230	810		1850							
CN(C)Cc1ccc2nc(NC(=O)N/N=C/c3c[nH]c4ccccc34)sc2c1	1190	2550	5000 nM	3300							9900
CC1CCN(Cc2ccc3nc(NC(=O)N/N=C/c4cn(Cc5ccc(Cl)cc5)c5ccccc45)sc3c2)CC1	2850	400	750 nM and 6430 nM	2030							
CCN(CC)Cc1ccc2nc(NC(=O)N/N=C/c3cn(Cc4ccccc4Cl)c4ccccc34)sc2c1	900	980		1390							
CCN(CC)Cc1ccc2nc(NC(=O)N/N=C/c3cn(Cc4ccc(Cl)cc4)c4ccccc34)sc2c1	2570	370		2940							
CC1CCN(Cc2ccc3nc(NC(=O)N/N=C/c4cn(Cc5ccc(C(C)(C)C)cc5)c5ccccc45)sc3c2)CC1	3880	3370	1500 nM and 5750 nM	3710							
